The target of one data set is T1, CYP2B4 (Oryctolagus cuniculus, UniProt P00178, H226Y).
T1 sequence (P00178 with tags, fused parts or gaps H226Y): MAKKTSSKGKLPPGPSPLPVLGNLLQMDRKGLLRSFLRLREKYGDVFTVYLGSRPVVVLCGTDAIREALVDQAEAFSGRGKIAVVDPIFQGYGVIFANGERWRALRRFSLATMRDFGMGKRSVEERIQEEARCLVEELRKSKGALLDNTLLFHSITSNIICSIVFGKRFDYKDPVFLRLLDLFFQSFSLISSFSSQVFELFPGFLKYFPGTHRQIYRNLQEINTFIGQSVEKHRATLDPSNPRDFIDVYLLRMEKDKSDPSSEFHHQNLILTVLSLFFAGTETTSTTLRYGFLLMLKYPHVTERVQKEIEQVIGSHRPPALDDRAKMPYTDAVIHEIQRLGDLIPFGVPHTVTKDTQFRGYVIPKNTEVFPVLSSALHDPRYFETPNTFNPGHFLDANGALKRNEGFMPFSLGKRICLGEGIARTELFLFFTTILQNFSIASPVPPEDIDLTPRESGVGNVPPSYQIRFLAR
Kind of data set: NADPH oxidation assay. The class given is biochemical, rabbit. To be noted: CYP:POR:cyt b5 1:4:2, 20 μM inhibitor, 37 °C. An outline of the steps:
(§1)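 Purified CYP2B was reconstituted with POR and cyt b5 at CYP:POR:cyt b5 1:4:2, or 0:4:2 for the partner-only control. Mixtures contained ligand (20 µM unless stated) and 1% acetone in 300 µL. After 5 min preincubation at 37 °C, 0.2 mM NADPH was added. NADPH consumption was recorded kinetically as the A340 decrease (ε 6.22 mM-1 cm-1). Rates are nmol/min/nmol P450, mean ± SD of three independent experiments.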

Another data set addresses POR:cyt b5 (Rattus norvegicus, UniProt P00173+P00388). Kind of data set: NADPH oxidation assay, redox partners only. The class given is biochemical. To be noted: control POR:cyt b5=4:2 without CYP; 20 μM 4-CPI; 37 °C. An outline of the steps: as §1

Chain of POR:cyt b5 (P00388 whole entry): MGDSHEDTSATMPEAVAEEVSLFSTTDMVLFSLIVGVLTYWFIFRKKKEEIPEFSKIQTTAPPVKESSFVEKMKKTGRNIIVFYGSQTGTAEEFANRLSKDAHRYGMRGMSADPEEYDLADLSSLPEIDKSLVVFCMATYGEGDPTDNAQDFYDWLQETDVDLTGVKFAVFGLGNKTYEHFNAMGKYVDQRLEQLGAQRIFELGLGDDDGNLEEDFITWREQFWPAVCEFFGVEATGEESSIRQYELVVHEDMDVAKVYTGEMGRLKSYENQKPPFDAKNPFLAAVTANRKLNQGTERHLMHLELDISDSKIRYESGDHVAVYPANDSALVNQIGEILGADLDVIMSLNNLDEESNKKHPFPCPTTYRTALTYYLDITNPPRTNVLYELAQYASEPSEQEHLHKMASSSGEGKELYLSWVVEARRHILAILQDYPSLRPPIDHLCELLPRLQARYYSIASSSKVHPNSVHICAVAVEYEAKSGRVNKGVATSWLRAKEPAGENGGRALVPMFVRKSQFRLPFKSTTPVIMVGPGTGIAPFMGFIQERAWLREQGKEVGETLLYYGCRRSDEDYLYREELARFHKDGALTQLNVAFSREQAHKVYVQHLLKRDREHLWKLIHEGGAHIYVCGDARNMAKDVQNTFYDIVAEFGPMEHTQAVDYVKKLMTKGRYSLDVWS
Chain of POR:cyt b5 (P00173 whole entry): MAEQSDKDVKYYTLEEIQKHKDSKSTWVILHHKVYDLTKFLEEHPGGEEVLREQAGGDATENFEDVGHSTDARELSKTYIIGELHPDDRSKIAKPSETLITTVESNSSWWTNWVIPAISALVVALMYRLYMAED

On to `Clc1ccc(-c2c[nH]cn2)cc1` [4-CPI, 4-(4-chlorophenyl)imidazole, reference compound], for which the NADPH oxidation rate at CYP2B4 stood at 10±1 nmol/min/nmolP450; at POR:cyt b5, 12±1 nmol/min/nmolP450.

Values taken from article PMC5831081 (Biochemistry, 2017).
